This is an account of results in ChEMBL document CHEMBL3259663, “3-Amido-3-aryl-piperidines: A Novel Class of Potent, Selective, and Orally Active GlyT1 Inhibitors” (ACS Med Chem Lett, 2014).

The first experiment concerns the target T1, Sodium- and chloride-dependent glycine transporter 1 (Homo sapiens, UniProt P48067).
T1 sequence (P48067 whole entry): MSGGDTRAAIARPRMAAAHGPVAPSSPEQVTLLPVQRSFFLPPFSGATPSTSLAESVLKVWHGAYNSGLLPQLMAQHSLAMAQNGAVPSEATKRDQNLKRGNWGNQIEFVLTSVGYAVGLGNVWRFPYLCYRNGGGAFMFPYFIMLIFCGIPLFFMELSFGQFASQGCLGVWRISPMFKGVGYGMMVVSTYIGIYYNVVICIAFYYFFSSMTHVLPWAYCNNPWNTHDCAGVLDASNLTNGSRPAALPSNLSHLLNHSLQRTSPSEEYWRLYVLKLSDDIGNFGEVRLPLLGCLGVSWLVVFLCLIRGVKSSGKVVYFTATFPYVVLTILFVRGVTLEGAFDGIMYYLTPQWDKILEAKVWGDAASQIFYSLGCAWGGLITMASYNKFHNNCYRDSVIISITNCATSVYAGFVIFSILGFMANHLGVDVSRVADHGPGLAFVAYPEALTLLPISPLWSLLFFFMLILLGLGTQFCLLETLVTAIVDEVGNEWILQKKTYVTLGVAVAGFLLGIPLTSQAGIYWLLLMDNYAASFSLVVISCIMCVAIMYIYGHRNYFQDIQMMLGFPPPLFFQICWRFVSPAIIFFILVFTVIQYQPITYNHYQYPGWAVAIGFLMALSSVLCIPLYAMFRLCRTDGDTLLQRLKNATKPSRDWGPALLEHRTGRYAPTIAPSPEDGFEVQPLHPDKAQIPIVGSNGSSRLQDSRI
Put plainly: Inhibition of human GlyT1 expressed in cells assessed as [3H]glycine uptake. In kind it is cell-based. The essentials: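 [³H]-glycine uptake inhibition in cells transfected with human GlyT1. EC₅₀ values are the average of at least two independent experiments.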
A word on the EC50: it is the midpoint of the concentration-response curve. In the case of `CN1CCCC(NC(=O)c2ccc(C(F)(F)F)cc2C(F)(F)F)(c2ccccc2)C1` (racemic), the EC50 was 0.54 µM.

For `COc1cc(C(F)(F)F)cc(SC)c1C(=O)NC1(c2cnccn2)CCCN(C)C1` (racemic), the EC50 was 1.67 µM.

On to `COc1cc(C(F)(F)F)cc(SC)c1C(=O)NC1(c2ncccn2)CCCN(C)C1` (racemic), for which the EC50 is above 10 µM.

Consider `COc1cc(C(F)(F)F)cc(C(F)(F)F)c1C(=O)NC1(c2ccccc2)CCCN(C(C)C)C1` (racemic), for which the EC50 turned out to be 0.23 µM.

For the compound `COc1cc(C(F)(F)F)cc(SC)c1C(=O)NC1(c2ccccc2)CCCN(C)C1` (racemic), the EC50 turned out to be 0.024 µM.

Turning to `COc1cc(C(F)(F)F)cc(SC)c1C(=O)NC1(c2ccc(F)cc2)CCCN(C)C1` (racemic), the EC50 was 0.026 µM.

As for `COc1cccc(C(F)(F)F)c1C(=O)NC1(c2ccccc2)CCCN(C)C1` (racemic), the concentration for a half-maximal effect (EC50) came to 1.5 µM.

As for `CN1CCCC(NC(=O)c2ccc(C(F)(F)F)cc2)(c2ccccc2)C1` (racemic), the EC50 is above 10 µM.

For the compound `COc1cc(C(F)(F)F)cc(SC)c1C(=O)NC1(c2ccc(Cl)cc2)CCCN(C)C1` (racemic), the EC50 amounted to 0.028 µM.

In the case of `COc1cc(C(F)(F)F)cc(SC)c1C(=O)NC1(c2cccc(F)c2)CCCN(C)C1` (racemic), the EC50 was found to be 0.048 µM.

Take `CN1CCCC(NC(=O)c2ccc(Cl)cc2Cl)(c2ccccc2)C1` (racemic): the concentration giving a half-maximal response (EC50) is 0.67 µM.

Regarding `COc1cc(C(F)(F)F)cc(SC)c1C(=O)NC1(c2ccc(F)cn2)CCCN(C)C1` (racemic), the EC50 turned out to be 0.18 µM.

In the case of `COc1cc(C(F)(F)F)cc(SC)c1C(=O)NC1(c2ccncn2)CCCN(C)C1` (racemic), the EC50 stood at 1.7 µM.

Turning to `CN1CCCC(NC(=O)c2ccc(C(F)(F)F)cc2Br)(c2ccccc2)C1` (racemic), the EC50 was 0.3 µM.

`COc1cc(C(F)(F)F)cc(SC)c1C(=O)NC1(c2ccc(C)cc2)CCCN(C)C1` (racemic): the EC50 was 0.23 µM.

For the compound `COc1cc(C(F)(F)F)cc(SC)c1C(=O)NC1(c2ccncc2)CCCN(C)C1` (racemic), the EC50 is 0.06 µM.

Take `CN1CCCC(NC(=O)c2ccc(C(F)(F)F)cc2F)(c2ccccc2)C1` (racemic): the EC50 was determined as 9.9 µM.

Regarding `COc1cc(C(F)(F)F)cc(C(F)(F)F)c1C(=O)NC1(c2ccccc2)CCCNC1` (racemic), the EC50 stood at 0.66 µM.

For the compound `COc1cc(C(F)(F)F)cc(C(F)(F)F)c1C(=O)NC1(c2ccccc2)CCCN(C2CCCC2)C1` (racemic), the EC50 was 0.27 µM.

Turning to `COc1cc(C(F)(F)F)cc(C(F)(F)F)c1C(=O)NC1(c2ccccc2)CCCN(C(=O)c2ccccc2)C1` (racemic), the EC50 is above 10 µM.

Take `CSc1cc(C(F)(F)F)ccc1C(=O)NC1(c2ccccc2)CCCN(C)C1` (racemic): the EC50 was found to be 0.067 µM.

As for `CCN1CCCC(NC(=O)c2c(OC)cc(C(F)(F)F)cc2C(F)(F)F)(c2ccccc2)C1` (racemic), the EC50 came out at 0.23 µM.

In the case of `CN1CCCC(NC(=O)c2ccc(C(F)(F)F)cc2C#N)(c2ccccc2)C1` (racemic), the EC50 is above 10 µM.

For the compound `Cc1cc(C(F)(F)F)ccc1C(=O)NC1(c2ccccc2)CCCN(C)C1` (racemic), the EC50 was 0.32 µM.

On to `COc1cc(C(F)(F)F)cc(SC)c1C(=O)N[C@]1(c2ccccc2)CCCN(C)C1`, for which the EC50 worked out at 0.18 µM.

In the case of `COc1cc(C(F)(F)F)cc(C(F)(F)F)c1C(=O)NC1(c2ccccc2)CCCN(CC2CC2)C1` (racemic), the EC50 stood at 0.38 µM.

For the compound `COc1cc(C(F)(F)F)cc(SC)c1C(=O)NC1(c2cccnc2)CCCN(C)C1` (racemic), the EC50 is 0.054 µM.

For `COc1cc(C(F)(F)F)cc(C(F)(F)F)c1C(=O)NC1(c2ccccc2)CCCN(S(C)(=O)=O)C1` (racemic), the EC50 is above 10 µM.

As to `COc1ccc(C2(NC(=O)c3c(OC)cc(C(F)(F)F)cc3SC)CCCN(C)C2)cc1` (racemic), the EC50 came to 0.17 µM.

Consider `COc1cc(C(F)(F)F)ccc1C(=O)NC1(c2ccccc2)CCCN(C)C1` (racemic), for which the EC50 came to 4.8 µM.

As for `COc1cc(C(F)(F)F)cc(C(F)(F)F)c1C(=O)NC1(c2ccccc2)CCCN(C(C)=O)C1` (racemic), the EC50 is above 10 µM.

As for `COc1cc(C(F)(F)F)cc(C(F)(F)F)c1C(=O)NC1(c2ccccc2)CCCN(Cc2ccccc2)C1` (racemic), the EC50 worked out at 6.7 µM.

On to `COc1cccc(C2(NC(=O)c3c(OC)cc(C(F)(F)F)cc3SC)CCCN(C)C2)c1` (racemic), for which the EC50 was determined as 0.11 µM.

`COc1cc(C(F)(F)F)cc(SC)c1C(=O)NC1(c2cccc(Cl)c2)CCCN(C)C1` (racemic): the EC50 is 0.025 µM.

In a further experiment the target is T1, Sodium- and chloride-dependent glycine transporter 1. Put plainly: Inhibition of GlyT1 (unknown origin).
As a reminder, the IC50 is the point on the concentration scale where inhibition reaches its midpoint. The compound `COc1cc(C(F)(F)F)cc(C(F)(F)F)c1C(=O)NC1(c2ccccc2)CCCN(C)C1` (stereo not given) gave an IC50 of 0.14 µM. That is a sub-micromolar value.
